Here are results for six compounds from ChEMBL document CHEMBL4043109, “Dual inhibitors of the human blood-brain barrier drug efflux transporters P-glycoprotein and ABCG2 based on the antiviral azidothymidine” (Bioorg Med Chem, 2017).

Calls of active or inactive are those of the source. The rule behind the calls is not given here.

A short description of data set [1]: Inhibition of P-gp in human MCF7/DX1 cells assessed as increase in calcein-AM accumulation incubated for 10 mins by flow cytometry. The data set is classed as cell-based. Conditions: MCF7/DX1, 10 min. The gist of the method: (§1)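 MCF-7/DX1 cells (125,000, in suspension) were incubated at 37 °C for 10 min in BME containing 0.5 μM calcein-AM (final) plus increasing compound concentrations, with DMSO held at 5%. GF120918 1 μM served as positive control. IC50 was taken from mean fluorescence; triplicate.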

The target of data set [2] is T1, Broad substrate specificity ATP-binding cassette transporter ABCG2 (Homo sapiens, UniProt Q9UNQ0).
T1 sequence (Q9UNQ0 whole entry): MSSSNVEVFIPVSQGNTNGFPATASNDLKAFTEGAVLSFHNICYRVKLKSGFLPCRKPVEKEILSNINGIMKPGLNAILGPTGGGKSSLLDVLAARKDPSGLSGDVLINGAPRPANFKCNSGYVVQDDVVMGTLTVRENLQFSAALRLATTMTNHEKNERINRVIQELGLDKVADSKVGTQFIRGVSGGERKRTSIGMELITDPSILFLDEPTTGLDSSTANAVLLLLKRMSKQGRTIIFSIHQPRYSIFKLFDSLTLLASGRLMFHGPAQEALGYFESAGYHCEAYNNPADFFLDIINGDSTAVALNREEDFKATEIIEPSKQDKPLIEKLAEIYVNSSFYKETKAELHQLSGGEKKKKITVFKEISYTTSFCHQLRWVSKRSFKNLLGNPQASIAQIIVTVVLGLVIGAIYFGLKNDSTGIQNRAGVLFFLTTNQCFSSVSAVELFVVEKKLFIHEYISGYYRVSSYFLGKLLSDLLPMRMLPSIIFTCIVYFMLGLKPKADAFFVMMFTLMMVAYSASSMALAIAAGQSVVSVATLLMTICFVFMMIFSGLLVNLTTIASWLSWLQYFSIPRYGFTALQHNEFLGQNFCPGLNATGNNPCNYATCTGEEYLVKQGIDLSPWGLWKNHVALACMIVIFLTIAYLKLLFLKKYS
The experiment in a line: Inhibition of ABCG2 in human MCF7/FLV1000 cells assessed as increase in mitoxantrone accumulation at 200 uM incubated for 30 mins by flow cytometry. Conditions: 0.5 h.

In data set [3] the target is T1, Broad substrate specificity ATP-binding cassette transporter ABCG2. Nature of the data set: Inhibition of ABCG2 in human MCF7/FLV1000 cells assessed as increase in mitoxantrone accumulation at 400 uM incubated for 30 mins by flow cytometry. Conditions: 0.5 h.
The species entered for data set [4] is Homo sapiens. The experiment in a line: Inhibition of P-gp in human MCF7/DX1 cells assessed as increase in calcein-AM accumulation at 500 uM incubated for 10 mins by flow cytometry. The data set is classed as cell-based. The gist of the method:
as §1

The species named for data set [5] is Homo sapiens. The experiment in a line: Inhibition of P-gp in human MCF7/DX1 cells assessed as increase in calcein-AM accumulation at 400 uM incubated for 10 mins by flow cytometry. Type of data set: cell-based. The gist of the method:
as §1

Data set [6] has as its target ATP-dependent translocase ABCB1 (Homo sapiens, UniProt P08183). The experiment in a line: Inhibition of human MDR1 expressed in Sf9 cell membranes assessed as reduction in [125I]-IAAP binding incubated for 20 mins under UV light irradiation and measured after 30 mins by densitometry based photo-affinity labeling assay. The gist of the method:
(§2)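 Crude Sf9 membranes, from baculovirus infection expressing P-gp (25 µg) or ABCG2 (40 µg), were preincubated 10 min at room temperature in the dark. Buffer was 50 mM Tris pH 7.5 with 1% aprotinin, 1 mM DTT and 2 mM AEBSF. Additions were compound (in DMSO) and [125I]-IAAP, ~2200 Ci/mmol. Controls were 2.5% DMSO and GF120918 (10 µM for P-gp, 20 µM for ABCG2). Samples were UV-irradiated at 365 nm for 20 min on ice, then held 30 min in Laemmli buffer. Bands were resolved on 7.5% SDS-PAGE, autoradiographed and quantified as % of DMSO control to give IC50.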

Data set [7] in a line: Cytotoxicity in human MCF-7 FLV1000 cells assessed as cell viability at […] uM incubated for 24 hrs by MTT assay. The data set is classed as cell-based. Particulars: read-out: Activity.
A short description of data set [8]: Cytotoxicity in human MCF7/DX1 cells assessed as cell viability at 2.3 uM incubated for 24 hrs by MTT assay. Type of data set: cell-based. Particulars: read-out: Activity. In outline:
(§3)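 MTT viability assay on MCF-7/FLV1000 (ABCG2-overexpressing, grown with 1000 nM flavopiridol) and MCF-7/DX1 (P-gp-overexpressing, grown with 1 μM doxorubicin) cells. Cells were exposed for 24 h to increasing dimer concentrations. Viability is the absorbance of treated cells relative to untreated cells.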

In data set [9] the target is T1, Broad substrate specificity ATP-binding cassette transporter ABCG2. The experiment in a line: Inhibition of human ABCG2 expressed in Sf9 cell membranes assessed as reduction in [125I]-IAAP binding incubated for 20 mins under UV light irradiation and measured after 30 mins by densitometry based photo-affinity labeling assay. In outline:
as §2

Data set [10] shares this target. The experiment in a line: Inhibition of ABCG2 in human MCF7/FLV1000 cells assessed as increase in mitoxantrone accumulation incubated for 30 mins by flow cytometry.
Data set [11] can be described thus: Cytotoxicity in human MCF-7 FLV1000 cells assessed as cell viability at 40 uM incubated for 24 hrs by MTT assay. The data set is classed as cell-based. Conditions: read-out: Activity. The gist of the method: as §3
Data set [12] is described as follows: Cytotoxicity in human MCF7/DX1 cells assessed as cell viability at 2 uM incubated for 24 hrs by MTT assay. The data set is classed as cell-based. Conditions: read-out: Activity. In outline:
as §3

Sequence of ATP-dependent translocase ABCB1 (P08183 whole entry): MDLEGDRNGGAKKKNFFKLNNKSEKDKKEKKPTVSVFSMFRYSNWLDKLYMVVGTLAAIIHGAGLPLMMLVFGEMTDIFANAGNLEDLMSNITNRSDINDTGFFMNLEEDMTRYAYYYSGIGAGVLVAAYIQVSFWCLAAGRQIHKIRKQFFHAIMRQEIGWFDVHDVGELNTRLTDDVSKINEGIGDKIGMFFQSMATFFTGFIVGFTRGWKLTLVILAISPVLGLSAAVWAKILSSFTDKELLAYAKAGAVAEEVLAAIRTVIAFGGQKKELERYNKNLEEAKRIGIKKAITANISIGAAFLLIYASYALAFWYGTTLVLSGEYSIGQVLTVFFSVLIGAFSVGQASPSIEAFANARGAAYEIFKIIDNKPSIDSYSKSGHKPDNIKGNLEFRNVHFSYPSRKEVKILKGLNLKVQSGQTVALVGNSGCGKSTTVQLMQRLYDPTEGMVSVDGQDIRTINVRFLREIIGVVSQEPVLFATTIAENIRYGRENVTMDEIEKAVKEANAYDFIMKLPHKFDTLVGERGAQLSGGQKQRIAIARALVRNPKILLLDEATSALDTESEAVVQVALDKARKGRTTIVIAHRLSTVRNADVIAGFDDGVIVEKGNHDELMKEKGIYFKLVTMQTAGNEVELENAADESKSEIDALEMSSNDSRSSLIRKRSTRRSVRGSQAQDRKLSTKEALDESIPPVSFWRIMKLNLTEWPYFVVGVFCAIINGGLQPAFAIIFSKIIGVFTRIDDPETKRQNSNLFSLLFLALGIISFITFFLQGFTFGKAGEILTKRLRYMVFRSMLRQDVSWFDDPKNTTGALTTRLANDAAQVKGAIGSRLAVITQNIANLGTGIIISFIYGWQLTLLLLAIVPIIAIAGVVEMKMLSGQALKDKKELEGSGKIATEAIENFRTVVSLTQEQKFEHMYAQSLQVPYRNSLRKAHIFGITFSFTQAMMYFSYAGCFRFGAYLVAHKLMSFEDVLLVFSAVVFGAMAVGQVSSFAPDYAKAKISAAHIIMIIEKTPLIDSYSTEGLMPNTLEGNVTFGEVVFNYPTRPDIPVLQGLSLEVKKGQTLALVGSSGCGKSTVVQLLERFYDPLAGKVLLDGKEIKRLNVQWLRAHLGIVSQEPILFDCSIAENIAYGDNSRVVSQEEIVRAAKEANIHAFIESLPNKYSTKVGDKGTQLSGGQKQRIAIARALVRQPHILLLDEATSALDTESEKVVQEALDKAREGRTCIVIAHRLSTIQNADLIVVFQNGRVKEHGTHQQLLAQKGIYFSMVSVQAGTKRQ

`Cc1cn([C@H]2C[C@H](N=[N+]=[N-])[C@@H](COC(=O)CCCCCC(=O)OC[C@H]3O[C@@H](n4cc(C)c(=O)[nH]c4=O)C[C@@H]3N=[N+]=[N-])O2)c(=O)[nH]c1=O`: the half-maximal inhibitory concentration (IC50) in data set [1] is > 200 µM. The “inhibition (INH)” value in [2] is given as “Not Active”.
`Cc1cn([C@H]2C[C@H](N=[N+]=[N-])[C@@H](CO)O2)c(=O)[nH]c1=O` [ZIDOVUDINE]: the “inhibition (INH)” value in [3] is reported as “Not Active”. The inhibition result in the data set listed under Homo sapiens [4] was “inactive”.
Turning to `Cc1cn([C@H]2C[C@H](N=[N+]=[N-])[C@@H](COC(=O)CCC(=O)OC[C@H]3O[C@@H](n4cc(C)c(=O)[nH]c4=O)C[C@@H]3N=[N+]=[N-])O2)c(=O)[nH]c1=O`, the inhibition result in the data set listed under Homo sapiens [5] was “inactive”. Besides, the “inhibition (INH)” value in data set [2] is listed as “Not Active”.
For `Cc1cn([C@H]2C[C@H](N=[N+]=[N-])[C@@H](COC(=O)CCCCCCCCCCC(=O)OC[C@H]3O[C@@H](n4cc(C)c(=O)[nH]c4=O)C[C@@H]3N=[N+]=[N-])O2)c(=O)[nH]c1=O`, the IC50 in data set [6] was 9.3 µM; in data set [1], 2.3 µM; in [9], 4.3 µM; in data set [10] it was 11.5 µM. Further, the “inhibition (INH)” value in data set [6] (human, 20 min) was “Dose-dependent effect”; in [9] (human, 20 min), “Dose-dependent effect”. In data set [7], the viability at 24 h, 11.5 µM is > 95%. For the same compound, in data set [8], the viability at 24 h, 2.3 µM was > 95%.
`Cc1cn([C@H]2C[C@H](N=[N+]=[N-])[C@@H](COC(=O)CCCCCCCCCCCCC(=O)OC[C@H]3O[C@@H](n4cc(C)c(=O)[nH]c4=O)C[C@@H]3N=[N+]=[N-])O2)c(=O)[nH]c1=O`: the IC50 in data set [1] is 2 µM; in data set [10], 13.3 µM. Further, the viability at 24 h, 13.3 µM in [7] was > 95%. In [11], the viability at 24 h, 40 µM amounted to 60%. For the same compound, the viability at 24 h, 2 µM in data set [12] was > 95%.
`Cc1cn([C@H]2C[C@H](N=[N+]=[N-])[C@@H](COC(=O)CCCCCCCCC(=O)OC[C@H]3O[C@@H](n4cc(C)c(=O)[nH]c4=O)C[C@@H]3N=[N+]=[N-])O2)c(=O)[nH]c1=O`: the IC50 in [1] is 11.3 µM; in data set [10] it was 28.2 µM.
